In publication PMC2873069 (The journal of maternal-fetal & neonatal medicine : the …, 2010):
“Also recorded” adds a separate entry of the source. Like-named read-outs stand apart in the source and are kept apart here.

Assays:
[1] = cited from earlier work
[2] = tested on: term human placental lobule; type: in vitro ADME; settings: for fetal/maternal concentration ratio: HSA 30 mg/ml
[3] = tested on: perfused placental tissue; assay: Effect of bupropion on placental tissue viability; design: species or system human; settings: for effect on placental viability and functional parameters: 150 ng/ml and 450 ng/ml bupropion
[4] = cited from earlier work; for pharmacologic activity: hepatic metabolites
[5] = tested on: placental tissue enzymes; assay: Metabolism of bupropion by placental tissue during perfusion; settings: end of 4 hours of perfusion
[6] = type: physicochemical
Procedure, shortened: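 Test compound as the [3H] form recirculated for 4 h through the closed perfusion circuit (glassware, teflon tubing, tygon peristaltic-pump tubing) without placenta, in M199 with dextran 40, heparin, gentamicin, sulfamethoxazole and trimethoprim at 37 °C. Run without and with human serum albumin at 30 mg/mL. Loss of radiolabel from the medium was tracked over 4 h.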

[7] = end of 4-hour perfusion, independent of initial concentration
[8] = bupropion 150 ng/mL, 4 hours of perfusion
[9] = bupropion 450 ng/mL, 4 hours of perfusion

In the case of `CC(NC(C)(C)C)C(=O)c1cccc(Cl)c1` (centres unmarked) [bupropion], the octanol/water partition coefficient ([1]; no reference given) is listed as 3.21, the pKa ([1]; no reference given) is listed as 7.6 and the “decline in concentration in the maternal circuit (shape)” value ([2]; 150 ng/ml, 4 hours) is listed as “biphasic”. For the same compound, the “time at which equilibrium was achieved in the fetal circuit” value ([2]; 150 ng/ml, from time 0) was 180 min, the “fetal circuit concentration as % of initial concentration” value ([2]; 450 ng/ml, end of 4 hours) was 23 ± 2% and the fetal/maternal concentration ratio ([2]; bupropion 150 ng/ml in maternal circuit, end of 4-hour perfusion) was 1.07 ± 0.22. The fetal/maternal concentration ratio ([2]; bupropion 450 ng/ml in maternal circuit, end of 4-hour perfusion) was 1.00 ± 0.14, the “fraction of drug remaining in the maternal circuit” value [2, 7] was 32 ± 5% and the “fraction of drug retained by placental tissue” value [2, 7] was 48 ± 6%. For the same compound, the “concentration in the fetal circuit at the end of the experiment” value ([2]; initial maternal concentration 150 ng/ml, 4 hours) was 35 ± 4 ng/mL, the “concentration in the fetal circuit at the end of the experiment” value ([2]; initial maternal concentration 450 ng/ml, 4 hours) was 104 ng/mL and the “effect on placental viability and functional parameters” value [3] was “did not affect; also recorded: do not adversely affect”. For the same compound, the “O2 consumption, % of control period” value [3, 8] was 114 ± 37%, the “O2 consumption, experimental period” value [3, 8] was 6.6 ± 1.6 mL/min/kg and the “O2 transfer, % control period” value [3, 8] was 56 ± 21%. For the same compound, the “O2 transfer, experimental period” value [3, 8] was 0.22 ± 0.1 mL/min/kg, the “O2 consumption, % of control period” value [3, 9] was 98 + 38% and the “O2 consumption, experimental period” value [3, 9] was 3.7 + 1.2 mL/min kg. For the same compound, the “O2 transfer, % control period” value [3, 9] was 43 + 16% and the “release of hCG at the end of the experimental period (control period = 100%)” value ([3]; bupropion transfused in presence of HSA) was 94 ± 12%.
In the case of `CC(NC(C)(C)C)C(O)c1cccc(Cl)c1` (centres unmarked) [erythrohydrobupropion], the pharmacologic activity [4] is given as “very low activity”.
For `Cc1cc(=O)n(-c2ccccc2)n1C` [AP, antipyrine], the “binding to plasma proteins and human serum albumin” value [1] is given as “minimal binding” and the “transplacental transfer to the fetal circuit” value ([2]; antipyrine 20 μg/mL co-transfused marker, 4 hours) is given as “approximately 50%”.
In the case of `C[C@H]1NC(C)(C)CO[C@]1(O)c1cccc(Cl)c1` [hydroxybupropion], the “pharmacologic activity relative to the parent compound” value ([4]; hepatic metabolite) is given as about 50%.
In the case of `C[C@H](NC(C)(C)C)[C@@H](O)c1cccc(Cl)c1` [threohydrobupropion], the pharmacologic activity [4] is given as “very low activity”, the “ratio of metabolite to parent drug in placental tissue” value [5] is given as 0.06 and the “ratio of metabolite to parent drug in the fetal circuit” value [5] is given as 0.07. The “ratio of metabolite to parent drug in the maternal circuit” value [5] was 0.08 and the “effect on placental viability and functional parameters” value [3] was “do not adversely affect”.
In the case of [^3H]-bupropion, the “binding to glassware and teflon tubing” value ([6]; 4 hours recirculation in absence of placenta) is reported as “negligible”, the “decline of initial amount in the medium” value ([6]; 4 hours recirculation in absence of placenta, no HSA) is reported as 40% and the “reduction of binding to tygon tubing” value ([6]; after addition of 30 mg/mL HSA to the perfusion medium) is reported as 25%.
